Type in all cases: ADME, organism-based
Data set [1] can be described thus: Plasma clearance in iv/po dosed Sprague-Dawley rat. In a few lines: (§1)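 Male Sprague-Dawley rats dosed by intravenous and by oral routes. Pharmacokinetic parameters are derived from these studies.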
Data set [2] can be described thus: Half life in iv/po dosed Sprague-Dawley rat. The conditions noted are these: in vivo. In a few lines: as §1
The nature of data set [3]: Volume of distribution at steady state in iv/po dosed Sprague-Dawley rat. Conditions: in vivo, read-out: Vdss. In a few lines:
as §1

Data set [4] can be described thus: Oral bioavailability in Sprague-Dawley rat. Conditions: in vivo. In a few lines: as §1

`CN(C)[C@@H]1CCc2cc(N3CC[C@H](NS(=O)(=O)c4ccc5cc(Cl)ccc5c4)C3=O)ccc21` displayed a clearance in data set [1] of 7.6 mL/min/kg. The same compound gave a half-life in data set [2] of 3.4 h. Besides, in data set [3], the Vd was found to be 1.7 L/kg. In data set [4], this compound displayed a bioavailability of 27%.
`O=C1[C@@H](NS(=O)(=O)c2ccc3cc(Cl)ccc3c2)CCN1c1ccc([C@@H]2CCCN2)cc1F` returned a clearance in data set [1] of 2.8 mL/min/kg. In data set [2], this compound gave a half-life of 7.5 h. The Vd in data set [3] was 1.7 L/kg. This compound also displayed a bioavailability in data set [4] of 38%.
For `O=C1[C@@H](NS(=O)(=O)c2ccc3cc(Cl)ccc3c2)CCN1c1ccc([C@H]2CCCN2)cc1F`, in that order: 2.6 mL/min/kg, 10.2 h, 1.9 L/kg and 25%.
In data set [1], `CN(C)[C@H]1CCc2cc(N3CC[C@H](NS(=O)(=O)c4ccc5cc(Cl)ccc5c4)C3=O)ccc21` returned a clearance of 6 mL/min/kg. Besides, the half-life in data set [2] was 4.4 h. The Vd in data set [3] was determined as 2 L/kg. Further, the bioavailability in data set [4] stood at 61%.
`CN[C@@H](C)c1ccc(N2CC[C@H](NS(=O)(=O)c3ccc4cc(Cl)ccc4c3)C2=O)c(F)c1` registered a bioavailability in data set [4] of over 10%.
In the case of `CN(C)C1CCc2cc(N3CC[C@H](NS(=O)(=O)/C=C/c4ccc(Cl)s4)C3=O)ccc21` (mixture of isomers), the clearance in data set [1] came to 9.5 mL/min/kg. In data set [2], this compound showed a half-life of 1.7 h. Moreover, the Vd in data set [3] was determined as 1.1 L/kg. This compound also showed a bioavailability in data set [4] of 57%.
`CNC1CCc2cc(N3CC[C@H](NS(=O)(=O)/C=C/c4ccc(Cl)s4)C3=O)ccc21` (mixture of isomers) came in with a clearance in data set [1] of 2.2 mL/min/kg. Also, the half-life in data set [2] is 5.4 h. The Vd in data set [3] turned out to be 0.9 L/kg.
`CNC1CCc2cc(N3CC[C@H](NS(=O)(=O)c4ccc5cc(Cl)ccc5c4)C3=O)ccc21` (mixture of isomers) displayed a clearance in data set [1] of 2.5 mL/min/kg. In data set [2], the half-life is 12.4 h. The Vd in data set [3] stood at 2.4 L/kg. Further, the bioavailability in data set [4] came out at 25%.
Take `CN1CCCC1c1ccc(N2CC[C@H](NS(=O)(=O)/C=C/c3ccc(Cl)s3)C2=O)c(F)c1` (mixture of isomers): the clearance in data set [1] stood at 11 mL/min/kg. Besides, the half-life in data set [2] is 1.4 h. Further, the Vd in data set [3] was 0.8 L/kg. The compound further returned a bioavailability in data set [4] of 41%.
In data set [1], `O=C1[C@@H](NS(=O)(=O)/C=C/c2ccc(Cl)s2)CCN1c1ccc(C2CCCN2)cc1F` (mixture of isomers) displayed a clearance of 2.8 mL/min/kg. This compound showed a half-life in data set [2] of 3.4 h. Moreover, the Vd in data set [3] amounted to 0.7 L/kg. This compound returned a bioavailability in data set [4] of 52%.
`O=C1[C@@H](NS(=O)(=O)c2ccc3cc(Cl)ccc3c2)CCN1c1ccc(C2CCCN2)cc1F` (mixture of isomers) returned a clearance in data set [1] of 2.7 mL/min/kg. The compound also showed a half-life in data set [2] of 9 h. Also, the Vd in data set [3] worked out at 1.9 L/kg. Also, the bioavailability in data set [4] turned out to be 24%.
For `O=C1[C@@H](NS(=O)(=O)c2ccc3c(Cl)c[nH]c3c2)CCN1c1ccc(C2CCCN2)cc1F` (mixture of isomers), in that order: 1.3 mL/min/kg, 11 h, 0.8 L/kg and under 1%.

The term half-life denotes the time needed for the level to fall by half in the phase considered. A lower half-life goes with rapid decline. Usually bioavailability stands for dose-corrected exposure relative to a reference, in per cent.

Source of the values: ChEMBL document CHEMBL1681766, “Structure and property based design of factor Xa inhibitors: pyrrolidin-2-ones with aminoindane and phenylpyrrolidine P4 motifs” (Bioorg Med Chem Lett, 2011).
